Data on seven compounds can be found in ChEMBL document CHEMBL1795270, “Synthesis and biological evaluation of a novel human stem/progenitor cells proliferation activator: 4-(4-(5-mercapto-1,3,4-oxadiazol-2-yl)phenyl) thiosemicarbazide (Stemazole)” (Eur J Med Chem, 2011).

The nature of series [1]: Induction of human HSC proliferation assessed as population doubling time at 41.6 uM by cell counting and luminescent cell viability assay (reference value: 73.6 hrs). In kind it is functional.
The species named for series [2] is Homo sapiens. Put plainly: Induction of human HSC proliferation assessed as fold increase after 6 days by direct phase contrast microscopy. In kind it is functional. The gist of the method:
(§1)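 HSCs kept serum-free without bFGF, seeded at 1×10^3 cells/well, then given a range of concentrations for 2, 4 and 6 days. Read at each time point by phase-contrast imaging, cell counting (three pictures per group, haemocytometer) and CellTiter-Glo luminescence. DMSO as negative control, bFGF as positive control. Mean ± SD.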

Series [3] is filed under the species Homo sapiens. Put plainly: Induction of human CSC proliferation after 4 days by luminescent cell viability assay. It counts as functional. The gist of the method:
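Third-passage CSCs (maintained in IMDM with 10% FBS and 2-mercaptoethanol) plated at 1×10^3 cells/well in basic medium, left 24 h, then treated for 4 days. DMSO as negative control. Viability read by CellTiter-Glo luminescence after 10 min at ambient temperature. At least triplicate, repeated three times, mean ± SD.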

Series [4] in a line: Cytotoxicity against human HSC after 4 days at 100 uM by luminescent cell viability assay. The following applies: 96 h. The gist of the method: (§2)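 Sixth-passage HSCs (kept as neurospheres in DMEM/F12 with bFGF, EGF, B27) plated at 1×10^3 cells/well in basic medium, left 24 h, then given serial dilutions for 4 days. DMSO as negative control, bFGF as positive control. Read-out by CellTiter-Glo: reagent added to the cells, 10 min at ambient temperature, then luminescence read. Values relative to DMSO (100%). At least triplicate, repeated three times, mean ± SD.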

A short description of series [5]: Cytotoxicity against human HSC assessed as morphological changes 13.8 to 40.2 uM up to 6 days by phase contrast microscopy. The following applies: 144 h. In short, it runs like this:
(§3)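 Phase-contrast microscope images of HSCs treated with various concentrations, DMSO or bFGF, taken at 2, 4 and 6 days. Scored by morphology, including signs of differentiation such as axonal growth or adipose drop appearance.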

Series [6] can be described thus: Solubility of the compound in DMSO. In kind it is physicochemical.
The species named for series [7] is Homo sapiens. Kind of series: Induction of human HSC proliferation under serum free condition after 4 days by cell counting and luminescent cell viability assay. It counts as functional. In short, it runs like this: as §1
For series [8], the species on record is Homo sapiens. Kind of series: Induction of human PSC proliferation after 4 days by luminescent cell viability assay. In kind it is functional. In short, it runs like this: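 Sixth-passage PSCs (expanded in DMEM/F12, 7.33 mM glucose, with 10% FBS and 20 ng/mL bFGF) plated at 1×10^3 cells/well in basic medium, left 24 h, then treated for 4 days. DMSO as negative control. Viability read by CellTiter-Glo luminescence after 10 min at ambient temperature. At least triplicate, repeated three times, mean ± SD.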

Series [9] is described as follows: Cytotoxicity against human HSC assessed as axonal growth or adipose drop appearance 13.8 to 40.2 uM up to 6 days by phase contrast microscopy. As to conditions: 144 h. In short, it runs like this: as §3
For series [10], the species on record is Homo sapiens. Put plainly: Induction of human HSC proliferation under serum free condition at 5 to 40 uM by cell counting and luminescent cell viability assay. In kind it is functional. The following applies: TDE = time-dependent effect. In short, it runs like this: as §1
A short description of series [11]: Induction of human HSC proliferation after 4 days by luminescent cell viability assay. It counts as functional. In short, it runs like this: as §2
The nature of series [12]: Inhibition of human HSC proliferation after 4 days by luminescent cell viability assay. As to conditions: 96 h. In short, it runs like this:
as §2

[13] abbreviates: Homo sapiens, 96 h, read-out: EC50.

SMILES strings stand for the structures. Active and inactive are the calls of the source. The calls are words filed in the database; no cut-off is given here.

In the case of `NNC(=S)Nc1ccc(-c2nnc(S)o2)cc1` [STEMAZOLE], the Time in series [1] came out at 48.5 h. Moreover, in the series listed under Homo sapiens [2], the fold change (FC) turned out to be 3. Besides, the result in the series filed under Homo sapiens [3] and in the series listed under Homo sapiens [8] was Active. Also, the Activity result in series [4] is “Non-toxic”; in series [5] it was “Non-toxic”; in the series filed under Homo sapiens [7], “Dose-dependent effect”; in [9], “Non-toxic”; in the series filed under Homo sapiens [10], “tde”. Further, in series [6], the solubility entry is “soluble”. Besides, the EC50 in series [11] (setting [13]) came out at 7.5 µM.

Consider `COc1ccc(NNC(=S)Nc2ccc(-c3nnc(S)o3)cc2)cc1`, for which the solubility entry in [6] is reported as “soluble”. For the same compound, in [12], the midpoint of inhibition, the IC50, lay at 42.7 µM.

As for `CNNC(=S)Nc1ccc(-c2nnc(S)o2)cc1`, the solubility result in series [6] is “soluble”.

Consider `S=C(NNCc1ccccc1)Nc1ccc(-c2nnc(S)o2)cc1`, for which the solubility result in [6] is “soluble”. Besides, the half-maximal effective concentration (EC50) result in [11] was “Not Active”.

Regarding `NNC(=S)Nc1ccc(-c2nnc(S)o2)cc1Br`, the Activity result in series [4] is “Toxic”. Moreover, the solubility entry in series [6] is given as “soluble”. Besides, the EC50 in series [11] (setting [13]) turned out to be 10 µM.

As for `S=C(NNc1ccccc1)Nc1ccc(-c2nnc(S)o2)cc1`, in [6], the solubility entry is on record as “soluble”. Also, the half-inhibitory concentration (IC50) in series [12] worked out at 8.3 µM.

Regarding `S=C(NNc1ccc(Cl)cc1)Nc1ccc(-c2nnc(S)o2)cc1`, the solubility entry in series [6] is on record as “soluble”. This compound also returned an IC50 in series [12] of 3.2 µM.

A word on the EC50: it is the midpoint of the concentration-response curve. The term IC50 denotes the midpoint of a concentration-inhibition curve. Low values mean inhibition by little substance, high ones a need for much substance.
